# OXTR agonist: activates the human oxytocin receptor; CHO-OTR cells, Fluo-8 calcium fluorescence; normalized: DMSO 0%, oxytocin 100%; P30559; activation, % at 3 µM; AID 2435; actives 0.32% (n = 320,000);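 active = activation above the mean of all tested compounds plus 3 SD, cutoff set per screening run, cut at about 20% in these data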;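 note: peak over basal fluorescence ratio from a 100 s FLIPR kinetic read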
# TAAR1 agonist: human TAAR1 agonism; actives 0.99% (n = 360,000); activation, % at 3 µM; Q96RJ0; CHO RD-HGA16 TAAR1, Fluo-8 calcium fluorescence; vehicle wells 0%, saturating PEA agonist 100%;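 active = activation above the mean activation of all test compounds in the run plus 3 SD, cut at about 38% in these data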
# Target sequence (Q96RJ0 whole entry, looked up): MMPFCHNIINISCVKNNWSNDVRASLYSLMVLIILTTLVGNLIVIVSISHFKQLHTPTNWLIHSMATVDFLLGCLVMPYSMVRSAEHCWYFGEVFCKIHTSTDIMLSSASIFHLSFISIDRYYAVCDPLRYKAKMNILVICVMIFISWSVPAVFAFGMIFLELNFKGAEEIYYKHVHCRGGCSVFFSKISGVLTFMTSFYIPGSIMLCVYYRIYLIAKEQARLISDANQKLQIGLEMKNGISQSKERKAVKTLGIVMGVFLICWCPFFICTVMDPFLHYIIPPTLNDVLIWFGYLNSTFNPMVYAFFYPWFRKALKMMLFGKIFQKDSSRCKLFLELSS
#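 test system = CHO RD-HGA16 cells carrying human TAAR1 plus Gα16 | schedule = 17-24 h seeding, 75 min 37 °C dye, 30 min RT | compound dosing = 3 µM single concentration | control set = DMSO and PEA EC100 | replicates = n 1 | signal = Fluo-8 fluorescence, 5 s baseline then 140 s kinetic read | measure = percent activation vs PEA EC100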
# V1R ag counter: activates human V1a receptor in oxytocin agonist counter-screen. actives 0.25% (n = 320,000). CHO-V1R cells, Fluo-8 calcium fluorescence, agonist mode; 0% DMSO, 100% 3 nM vasopressin. activation, % at 3 µM;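 active = activation above the mean activation of all tested compounds plus 3 SD, per screening run, cut at about 20% in these data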;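 note: signal is peak over basal fluorescence ratio across a 100 second FLIPR read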
# Target sequence (P37288 whole entry, looked up): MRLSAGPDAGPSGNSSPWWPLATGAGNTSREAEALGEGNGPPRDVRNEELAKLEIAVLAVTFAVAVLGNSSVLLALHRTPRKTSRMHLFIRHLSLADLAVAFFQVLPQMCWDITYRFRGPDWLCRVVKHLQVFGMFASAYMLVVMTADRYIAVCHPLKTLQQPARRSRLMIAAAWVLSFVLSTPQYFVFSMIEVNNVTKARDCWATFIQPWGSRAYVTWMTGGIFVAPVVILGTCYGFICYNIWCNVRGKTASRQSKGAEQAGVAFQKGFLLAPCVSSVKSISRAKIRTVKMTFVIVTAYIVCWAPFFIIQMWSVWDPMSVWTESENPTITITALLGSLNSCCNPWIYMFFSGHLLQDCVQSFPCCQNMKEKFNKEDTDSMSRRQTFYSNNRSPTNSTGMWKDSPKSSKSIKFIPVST
# OXTR potentiator: potentiates the human oxytocin receptor response. actives 0.061% (n = 320,000). CHO-OTR cells, Fluo-8 calcium fluorescence, potentiator mode; 0% = oxytocin EC15, 100% = EC100. AID 2445. activation, % at 3 µM. P30559;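 active = activation above that plate's cutoff, the mean activation of tested compounds plus 3 SD, cut at about 6.6% in these data, passing the limit was not always enough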;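 note: 100% uses oxytocin at 75 nM as the full agonist control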
#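 System: human OTR in CHO cells; Also added: sub-maximal oxytocin, roughly EC15; Timing: compound 6 min at room temperature before oxytocin, 100 s read; Technique: Fluo-8 intracellular calcium fluorescence, ex 470-495, em 515-575 nm; Controls: oxytocin EC15 low and EC100 high; Replication: singlicate.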
# TAAR1 antagonist: human TAAR1 antagonism. Q96RJ0. actives 1.5% (n = 360,000). AID 624466. CHO RD-HGA16 TAAR1, Fluo-8 calcium fluorescence, antagonist. inhibition, % at 3 µM;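 active = inhibition above a per-plate cutoff, the mean inhibition of test compounds on that plate plus 3 SD, cut at about 49% in these data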;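 note: 0% = DMSO plus EC80 beta-PEA response and 100% = DMSO alone without agonist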
#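 Test system: RD-HGA16 CHO cells with stable hTAAR1 and Gα16 / Probe or stimulus: EC80 β-phenethylamine stimulus / Times: seeding 17-24 h prior, 75-min 37 °C, 30-min RT dye loading / Detection: Fluo-8 calcium-sensitive fluorescence / Read-out basis: % inhibition scaled between DMSO and EC80 PEA controls / Repeats: singlicate, one well per test compound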
# nonsel antag count: counter-screen for TAAR1 antagonists: nonselective antagonists; counterscreen cell line, calcium fluorescence, antagonist mode; actives 77% (n = 2,400); shares compounds with TAAR1 antagonist; inhibition, % at 3 µM; AID 651780; in the data active = inhibition above about 22%;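 note: CHO-Ga16 host cells stimulated with ATP at an EC80 level; 0% = agonist EC80 plus vehicle and 100% = vehicle without agonist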
# TAAR1 antag conf: human TAAR1 antagonism, confirmed. shares compounds with TAAR1 antagonist. TAAR1-expressing cells, fluorescence antagonist read-out. inhibition, % at 3 µM. actives 40% (n = 2,400). AID 651785; in the data active = inhibition above about 49%;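 note: CHO-Ga16 host cells challenged with agonist PEA near its EC80; 0% = agonist at EC80 plus vehicle and 100% = vehicle with no agonist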
# Ga16 ag counter: nonselective Ga16 agonism, counter-screen. actives 18% (n = 2,400). Ga16-expressing cells, calcium fluorescence, agonist counterscreen. shares compounds with TAAR1 antagonist. activation, % at 3 µM; in the data active = activation above about 12%;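 note: 0% = vehicle wells and 100% = saturating stimulus response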
# TAAR1 ag counter: counter-screen for human TAAR1 antagonists: TAAR1 agonists; shares compounds with TAAR1 antagonist; hTAAR1 cell line, fluorescence activation, agonist mode; activation, % at 3 µM; actives 2% (n = 2,400); in the data active = activation above about 37%;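 note: CHO cells stably expressing TAAR1 with calcium dye readout; 0% = DMSO vehicle and 100% = full agonist response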
# The depositor's hits bear a star; / = no result shown. A selection: hits, their analogues and other compounds. The true share with any hit is near 2.3%.
SMILES,OXTR agonist,TAAR1 agonist,V1R ag counter,OXTR potentiator,TAAR1 antagonist,nonsel antag count,TAAR1 antag conf,Ga16 ag counter,TAAR1 ag counter
CCCc1c(C)nc(N2CCN(c3ccccc3OC)CC2)[nH]c1=O,-0.3,3.3,0.3,-6.4,-26.0,/,/,/,/
Cn1cccc1/C=N/NC(=O)c1cc2ccccc2cc1O,1.4,0.3,2.1,-7.8,-15.8,/,/,/,/
Cc1ccc(Oc2cnc3ccccc3n2)cc1,-1.1,23.9,-0.1,-6.7,-9.1,/,/,/,/
COc1ccc(CNC(=O)C(c2ccco2)N(Cc2ccccc2)C(=O)Cc2cccs2)cc1 (stereo not drawn),1.1,20.1,6.6,-16.1,85.2*,32.8*,55.0*,12.1*,11.8
COCCOC(=O)c1c(C)oc2ccc(OC(=O)c3c(OC)cccc3OC)cc12,-0.2,9.8,2.2,-16.1,51.1*,32.1*,43.5,6.0,5.2
COc1cc(NC(=O)c2cccc3c(-c4cccnc4)coc23)cc(OC)c1OC,/,19.8,/,/,76.4*,28.8*,58.8*,16.3*,14.6
Cc1c(C(=O)Nc2ccc(F)cc2)oc2ccc(S(=O)(=O)N3CCC4(CC3)OCCO4)cc12,12.8,24.5,8.8,-7.6,62.5*,40.3*,50.5*,12.2*,9.3
Cc1ccc(-c2cc(C(=O)Nc3ccccc3C(N)=O)c3ccccc3n2)o1,-0.7,23.0,0.3,-2.1,66.4*,34.3*,53.6*,12.9*,12.4
COC(=O)C1=C(C)N(Cc2ccc(C(F)(F)F)cc2)C(=NCc2ccc(C(F)(F)F)cc2)NC1c1ccc(F)cc1 (stereo not drawn),/,23.7,/,/,41.2,/,/,/,/
O=S(=O)(c1ccccc1)c1cnc(-c2ccccc2)nc1N1CCCCC1,-1.2,1.4,-1.0,-11.1,5.7,/,/,/,/
CCOC(=O)C(C#N)(Cc1ccc2ccccc2n1)Cc1ccc2ccccc2n1,/,10.9,/,/,64.5*,29.6*,44.1,8.3,4.9
COc1cc(-c2noc(C)c2C#Cc2ccsc2)cc(OC)c1OC,0.5,28.4,0.9,-9.8,65.2*,18.3,33.6,6.1,20.1
Cn1cncc1C#Cc1ccc2cc(C(C)(C)O)oc(=O)c2c1,1.6,7.8,0.4,0.3,-5.2,/,/,/,/
O=C(NC12CC3CC(CC(C3)C1)C2)OCCNC1CCCCC1,2.6,3.6,2.1,-1.6,-24.6,/,/,/,/
CC(C)C(=O)N=C1SC2CS(=O)(=O)CC2N1Cc1ccccc1 (stereo not drawn),0.1,12.3,0.7,-2.5,4.4,/,/,/,/
CCOc1ccc(NC(=O)CN(C)C(=O)C2CC(=O)N(CCc3ccc(OC)c(OC)c3)C2)cc1OCC (stereo not drawn),/,-2.3,/,/,99.6*,-2.8,-4.3,7.9,11.4
O=C(Nc1nc(-c2ccccn2)cs1)C1COc2ccccc2O1 (stereo not drawn),-0.1,7.5,3.2,-6.3,104.5*,21.8*,33.3,5.8,3.4
Cc1c(C(=O)NCc2c(F)cc(F)cc2F)oc2ccc(S(=O)(=O)N3CCOCC3)cc12,3.3,19.1,2.7,-10.0,68.0*,24.0*,47.1,11.4,17.4
CN(C)S(=O)(=O)c1cccc(NC(=O)COc2ccccc2C(=O)Nc2ccccc2)c1,/,23.8,/,/,72.3*,52.8*,65.1*,14.0*,12.0
CNC(=O)c1ccc(CN(C)C(=O)c2cccc(S(=O)(=O)N3CCc4ccccc4C3)c2)cc1,/,4.4,/,/,-27.6,/,/,/,/
COC(=O)/C=C/c1ccccc1CN1[C@@H](CC(=O)OC)c2ccccc2S1(=O)=O,1.4,7.5,1.7,3.4,107.0*,-2.4,9.7,3.3,4.9
COc1ccc(CC(N)c2csc(NC(=O)c3cccc(OC(F)(F)F)c3)n2)cc1 (stereo not drawn),/,36.3,/,/,41.0,/,/,/,/
NNC1=N[C@H]2CS(=O)(=O)C[C@H]2S1,-0.9,2.4,1.0,-1.9,6.4,/,/,/,/
Cc1cccc(N2CCN(C(=O)c3nn(C)c4c3CS(=O)(=O)c3ccccc3-4)CC2C)c1 (stereo not drawn),1.1,15.4,2.6,-6.1,52.6*,30.8*,44.0,9.8,9.2
COCCNc1oc(/C=C/c2ccccc2OC)nc1S(=O)(=O)c1ccccc1,-0.7,-2.7,-0.5,6.0,2.3,/,/,/,/
SMILES,OXTR agonist,TAAR1 agonist,V1R ag counter,OXTR potentiator,TAAR1 antagonist,nonsel antag count,TAAR1 antag conf,Ga16 ag counter,TAAR1 ag counter
CCc1nc(SCCO)c2oc3ccccc3c2n1,-1.0,3.1,0.6,-9.4,-12.5,/,/,/,/
COc1ccc(Cl)c(-c2cc(C(=O)NCc3ccc(C(F)(F)F)cc3)[nH]n2)c1,/,22.1,/,/,62.8*,31.9*,47.7,18.7*,35.3
CCC(c1nnnn1Cc1ccco1)N1CCN(C(=O)c2ccco2)CC1 (stereo not drawn),0.1,6.9,-0.2,-12.6,9.8,/,/,/,/
Cn1cnc(NCc2ccccc2)c1[N+](=O)[O-],1.6,12.1,-2.6,-5.5,-7.2,/,/,/,/
Nc1ncnc2nc(N3CCN(C(=O)c4ccccc4)CC3)[nH]c12,0.6,-5.9,0.2,-9.5,102.3*,5.7,3.7,3.7,4.4
C=CC[C@@H](Cc1ccc(F)cc1)C(=O)OC[C@H]1CCCN1C(=O)[C@@H](CC=C)CC(=O)N[C@@H](CO)Cc1ccccc1,2.0,10.3,2.2,-8.5,16.2,/,/,/,/
Cc1cccc(COCC(CC(C)C)N2CCN(C(=O)c3ccc(C(C)(C)C)cc3)CCC2=O)c1 (stereo not drawn),-1.2,9.7,-0.5,-9.9,70.7*,32.3*,57.5*,6.6,16.9
Cc1cccc(COC[C@H](CC(C)C)N2CCN(C(=O)c3ccc(C(C)(C)C)cc3)CCC2=O)c1,/,3.2,/,/,63.0*,29.8*,51.9*,4.4,10.2
Cc1cccc(-c2noc(-c3ccccc3C(=O)NCc3ccco3)n2)c1,-2.7,16.1,-0.6,-8.9,52.5*,25.6*,35.2,4.5,4.1
COc1ccc(C(=O)Nc2nc(CC(=O)NCc3c(F)cccc3F)cs2)cc1,/,12.9,/,/,70.9*,24.9*,49.7*,13.5*,11.7
C=CCn1c(SCCN2CCCC2)nc2c([nH]c3ccccc32)c1=O,-1.8,-0.4,-0.5,0.8,-6.2,/,/,/,/
COc1ccc(OC)c(-c2cc(C(=O)Nc3ccccc3C(N)=O)c3ccccc3n2)c1,-0.4,20.6,1.7,-4.8,75.9*,34.5*,54.0*,10.6,9.5
Cc1ccccc1OCC(=O)Nc1ccccc1C(=O)NC1CC1,-1.6,9.6,-0.2,-9.0,56.5*,23.6*,39.5,6.2,1.6
